Reference: ChEMBL document CHEMBL6134900 (J Med Chem, 2025)
Activity calls are given as the source filed them. The calls are words filed in the database; no cut-off is given here.

Assays:
[1] = biological target: T1, Protein cereblon/SWI/SNF-related matrix-associated actin-dependent regulator of chromatin subfamily A member 2 (Homo sapiens, UniProt P51531+Q96SW2); experiment: PROTAC activity at CRBN/SMARCA2 in human HCC515 cells harboring mutated SMARCA4 assessed as induction of SMARCA2 degradation incubated for 48 hrs by immunoblot analysis; assay type: cell-based
How it was run: (§1)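 SMARCA4-mutant H322, HCC515, H2030 and H2126 cells were treated as indicated. SMARCA2 was immunoblotted in RIPA lysates and quantified after normalisation to β-actin. Expression is given relative to DMSO-treated cells, and Dmax was derived by nonlinear regression.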
Target sequence in this assay (P51531 whole entry, looked up, change not shown): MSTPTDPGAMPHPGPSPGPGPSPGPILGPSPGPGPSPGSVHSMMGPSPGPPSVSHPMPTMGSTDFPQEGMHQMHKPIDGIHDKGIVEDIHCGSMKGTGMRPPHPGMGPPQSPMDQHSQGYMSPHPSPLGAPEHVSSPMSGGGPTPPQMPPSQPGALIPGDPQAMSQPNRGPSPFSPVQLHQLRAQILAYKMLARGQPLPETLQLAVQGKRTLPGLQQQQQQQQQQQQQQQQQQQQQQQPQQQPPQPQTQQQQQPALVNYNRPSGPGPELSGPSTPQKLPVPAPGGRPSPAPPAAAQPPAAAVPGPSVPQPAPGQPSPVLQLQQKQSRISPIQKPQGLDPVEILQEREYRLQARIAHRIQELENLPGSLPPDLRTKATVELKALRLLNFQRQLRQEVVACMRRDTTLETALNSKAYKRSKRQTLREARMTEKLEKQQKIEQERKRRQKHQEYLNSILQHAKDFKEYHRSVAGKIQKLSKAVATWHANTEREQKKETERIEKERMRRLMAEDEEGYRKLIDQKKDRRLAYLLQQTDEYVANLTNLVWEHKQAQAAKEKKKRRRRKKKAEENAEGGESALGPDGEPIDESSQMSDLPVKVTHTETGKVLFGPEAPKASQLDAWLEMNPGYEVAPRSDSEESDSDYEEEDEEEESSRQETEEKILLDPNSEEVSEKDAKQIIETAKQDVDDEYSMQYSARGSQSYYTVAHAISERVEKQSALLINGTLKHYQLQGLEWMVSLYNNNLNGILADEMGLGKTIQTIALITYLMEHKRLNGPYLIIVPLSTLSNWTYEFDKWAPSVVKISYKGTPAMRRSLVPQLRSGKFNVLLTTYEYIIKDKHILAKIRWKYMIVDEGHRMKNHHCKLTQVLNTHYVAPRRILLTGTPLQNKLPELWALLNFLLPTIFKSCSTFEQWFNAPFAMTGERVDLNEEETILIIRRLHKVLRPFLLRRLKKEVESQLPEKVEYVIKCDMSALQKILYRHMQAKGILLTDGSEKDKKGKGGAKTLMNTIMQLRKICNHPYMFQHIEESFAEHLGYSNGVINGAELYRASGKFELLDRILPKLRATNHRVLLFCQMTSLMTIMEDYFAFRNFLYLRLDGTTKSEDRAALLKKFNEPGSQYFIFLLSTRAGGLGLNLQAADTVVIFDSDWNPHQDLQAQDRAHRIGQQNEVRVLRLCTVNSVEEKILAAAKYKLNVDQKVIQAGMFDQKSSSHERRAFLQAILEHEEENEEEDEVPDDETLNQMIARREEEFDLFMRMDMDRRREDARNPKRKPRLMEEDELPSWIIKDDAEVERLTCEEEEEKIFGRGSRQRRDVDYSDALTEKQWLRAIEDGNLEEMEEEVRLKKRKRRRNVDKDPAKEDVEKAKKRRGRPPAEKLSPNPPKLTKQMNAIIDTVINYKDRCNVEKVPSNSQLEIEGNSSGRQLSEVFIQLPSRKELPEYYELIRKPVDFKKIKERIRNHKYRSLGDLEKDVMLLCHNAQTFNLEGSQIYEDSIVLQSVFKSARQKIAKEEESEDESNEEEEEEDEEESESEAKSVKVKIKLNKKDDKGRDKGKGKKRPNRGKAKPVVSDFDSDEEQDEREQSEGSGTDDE
Target sequence in this assay (Q96SW2 whole entry, looked up, change not shown): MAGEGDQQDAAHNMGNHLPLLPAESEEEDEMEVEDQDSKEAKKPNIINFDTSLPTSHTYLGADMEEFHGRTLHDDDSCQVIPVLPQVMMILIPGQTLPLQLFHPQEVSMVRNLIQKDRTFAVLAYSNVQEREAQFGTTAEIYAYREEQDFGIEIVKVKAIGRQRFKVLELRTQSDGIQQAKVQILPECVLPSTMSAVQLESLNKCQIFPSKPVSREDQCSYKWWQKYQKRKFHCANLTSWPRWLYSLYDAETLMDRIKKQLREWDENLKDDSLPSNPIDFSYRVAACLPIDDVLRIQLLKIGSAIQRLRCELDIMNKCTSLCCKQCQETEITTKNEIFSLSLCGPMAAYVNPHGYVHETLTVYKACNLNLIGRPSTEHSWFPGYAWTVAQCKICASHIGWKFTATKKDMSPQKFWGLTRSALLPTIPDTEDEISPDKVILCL

[2] = biological target: T1, Protein cereblon/SWI/SNF-related matrix-associated actin-dependent regulator of chromatin subfamily A member 2; experiment: PROTAC activity at CRBN/SMARCA2 in human NCI-H1792 cells harboring wild type SMARCA4 assessed as induction of SMARCA2 degradation incubated up to 96 hrs by immunoblot analysis; assay type: cell-based
[3] = biological target: T2, Protein cereblon/SWI/SNF-related matrix-associated actin-dependent regulator of chromatin subfamily A member 4 (Homo sapiens, UniProt P51532+Q96SW2); experiment: PROTAC activity at CRBN/SMARCA4 in human NCI-H1792 cells harboring wild type SMARCA4 assessed as induction of SMARCA4 degradation incubated for 24 hrs by immunoblot analysis; assay type: cell-based
How it was run: (§2)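 H1792 (SMARCA4-WT) cells in RPMI with 10% FBS were treated with 1 nM–10 μM for 24 or 48 h. Cells were lysed in RIPA and immunoblotted for SMARCA2, SMARCA4 and β-actin. Bands were quantified and normalised to β-actin, with DMSO set at 100%. DC50 and Dmax were derived by nonlinear regression. n = 3 biological replicates.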

[4] = biological target: T1, Protein cereblon/SWI/SNF-related matrix-associated actin-dependent regulator of chromatin subfamily A member 2; experiment: PROTAC activity at CRBN/SMARCA2 in human NCI-H2126 cells harboring mutated SMARCA4 assessed as induction of SMARCA2 degradation incubated for 48 hrs by immunoblot analysis; assay type: cell-based; how it was run: as §1
Target sequence in this assay (P51531 whole entry, looked up, change not shown): as the sequence (P51531 whole entry, looked up, change not shown) above
Target sequence in this assay (Q96SW2 whole entry, looked up, change not shown): as the sequence (Q96SW2 whole entry, looked up, change not shown) above

[5] = (§3) Inhibition of colony formation in human HCC44 cells harboring wild type SMARCA4 incubated for 9 to 14 days by crystal violet staining based assay; assay type: functional, cell-based
How it was run: (§4)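 Single cells, 0.5–2 × 10^3 per well in 6-well plates, in RPMI with 10% FBS. Grown 9–14 days in drug-containing medium, refreshed every fifth day. Fixed in 10% formalin, stained with 0.01% crystal violet. Total colony area quantified and expressed relative to DMSO. n = 3 biological replicates. IC50 ratio is wild-type over mutant.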

HCC44 = experiment: as §3; assay type: functional, cell-based; details: dose 0.001-10 µM, time 9-14 day; how it was run: as §4
[6] = AUC (0 to infinity) in male CD-1 (ICR) mouse at 25 mg/kg, ip measured up to 24 hrs by LC-MS/MS analysis; assay type: ADME, organism-based; details: in vivo
How it was run: (§5)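 Single 25 mg/kg dose. IP vehicle was 5% DMSO/5% solutol/90% water at 1.25 mg/mL, final pH 4.39, clear solution. Oral vehicle was 0.5% methylcellulose/0.2% Tween 80 in water, opaque suspension. Plasma sampled at 0.25, 0.5, 1, 2, 4, 8 and 24 h. Plasma protein-precipitated with internal standard in acetonitrile, then LC-MS/MS. n = 3 mice per time point, mean.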

[7] = AUC (0 to last) in male CD-1 (ICR) mouse at 25 mg/kg, ip measured up to 24 hrs by LC-MS/MS analysis; assay type: ADME, organism-based; details: in vivo; how it was run: as §5
[8] = (§6) Inhibition of colony formation in human NCI-H1568 cells harboring SMARCA4 mutant incubated for 9 to 14 days by crystal violet staining based assay; assay type: functional, cell-based; how it was run: as §4
NCI-H1568 = experiment: as §6; assay type: functional, cell-based; details: dose 0.001-10 µM, time 9-14 day; how it was run: as §4
[9] = Half life in male CD-1 (ICR) mouse at 25 mg/kg, ip measured up to 24 hrs by LC-MS/MS analysis; assay type: ADME, organism-based; details: in vivo; how it was run: as §5
[10] = biological target: T1, Protein cereblon/SWI/SNF-related matrix-associated actin-dependent regulator of chromatin subfamily A member 2; experiment: PROTAC activity at CRBN/SMARCA2 in human NCI-H2030 cells harboring mutated SMARCA4 assessed as induction of SMARCA2 degradation incubated for 48 hrs by immunoblot analysis; assay type: cell-based; how it was run: as §1
Target sequence in this assay (P51531 whole entry, looked up, change not shown): as the sequence (P51531 whole entry, looked up, change not shown) above
Target sequence in this assay (Q96SW2 whole entry, looked up, change not shown): as the sequence (Q96SW2 whole entry, looked up, change not shown) above

[11] = Metabolic stability in mouse liver microsomes assessed as compound remaining by measuring fold change in absence of NADPH measured after 60 mins by LC-MS/MS analysis; assay type: ADME, Microsome; details: 1 h
How it was run: (§7)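 Microsomes at 0.5 mg protein/mL preincubated with compound for 10 min at 37 °C. The NCF60 control received 100 mM potassium phosphate buffer in place of the NADPH regenerating system and was incubated 1 h at 37 °C. Quenched with cold acetonitrile containing tolbutamide and labetalol internal standards, centrifuged, supernatant analyzed by LC-MS/MS. Fraction remaining reported.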

[12] = biological target: T1, Protein cereblon/SWI/SNF-related matrix-associated actin-dependent regulator of chromatin subfamily A member 2; experiment: PROTAC activity at CRBN/SMARCA2 in human NCI-H1792 cells harboring wild type SMARCA4 assessed as induction of SMARCA2 degradation incubated for 24 hrs by immunoblot analysis; assay type: cell-based; how it was run: as §2
Target sequence in this assay (P51531 whole entry): as the sequence (P51531 whole entry, looked up, change not shown) above
Target sequence in this assay (Q96SW2 whole entry): as the sequence (Q96SW2 whole entry, looked up, change not shown) above

NCI-H1693 = experiment: Inhibition of colony formation in human NCI-H1693 cells harboring SMARCA4 mutant incubated for 9 to 14 days by crystal violet staining based assay; assay type: functional, cell-based; details: for inhibition: dose 0.001-10 µM, time 9-14 day; how it was run: as §4
[13] = biological target: T2, Protein cereblon/SWI/SNF-related matrix-associated actin-dependent regulator of chromatin subfamily A member 4; experiment: PROTAC activity at CRBN/SMARCA4 in human NCI-H1792 cells harboring wild type SMARCA4 assessed as induction of SMARCA4 degradation incubated for 48 hrs by immunoblot analysis; assay type: cell-based; how it was run: as §2
[14] = Cmax in male CD-1 (ICR) mouse at 25 mg/kg, ip measured up to 24 hrs by LC-MS/MS analysis; assay type: ADME, organism-based; details: in vivo; how it was run: as §5
[15] = biological target: T1, Protein cereblon/SWI/SNF-related matrix-associated actin-dependent regulator of chromatin subfamily A member 2; experiment: PROTAC activity at CRBN/SMARCA2 in human H322 cells harboring mutated SMARCA4 assessed as induction of SMARCA2 degradation incubated for 48 hrs by immunoblot analysis; assay type: cell-based; how it was run: as §1
Target sequence in this assay (P51531 whole entry, looked up, change not shown): as the sequence (P51531 whole entry, looked up, change not shown) above
Target sequence in this assay (Q96SW2 whole entry, looked up, change not shown): as the sequence (Q96SW2 whole entry, looked up, change not shown) above

[16] = biological target: T1, Protein cereblon/SWI/SNF-related matrix-associated actin-dependent regulator of chromatin subfamily A member 2; experiment: PROTAC activity at CRBN/SMARCA2 in human NCI-H1792 cells harboring wild type SMARCA4 assessed as induction of SMARCA2 degradation incubated for 48 hrs by immunoblot analysis; assay type: cell-based; how it was run: as §2
Target sequence in this assay (P51531 whole entry): as the sequence (P51531 whole entry, looked up, change not shown) above
Target sequence in this assay (Q96SW2 whole entry): as the sequence (Q96SW2 whole entry, looked up, change not shown) above

[17] = Metabolic stability in human liver microsomes assessed as compound remaining by measuring fold change in absence of NADPH measured after 60 mins by LC-MS/MS analysis; assay type: ADME, Microsome; details: 1 h; how it was run: as §7
[18] = Cmax in male CD-1 (ICR) mouse at 25 mg/kg, po measured up to 24 hrs by LC-MS/MS analysis; assay type: ADME, organism-based; details: in vivo; how it was run: as §5
[19] = (§8) Inhibition of colony formation in human NCI-H2122 cells harboring wild type SMARCA4 incubated for 9 to 14 days by crystal violet staining based assay; assay type: functional, cell-based; how it was run: as §4
NCI-H2122 = experiment: as §8; assay type: functional, cell-based; details: dose 0.001-10 µM, time 9-14 day; how it was run: as §4
[20] = AUC (0 to last) in male CD-1 (ICR) mouse at 25 mg/kg, po measured up to 24 hrs by LC-MS/MS analysis; assay type: ADME, organism-based; details: in vivo; how it was run: as §5
HCC515 = experiment: Antitumor activity against human HCC515 cells harboring SMARCA4 mutant xenografted in female athymic nude mouse assessed as tumor growth inhibition at 5 mg/kg, po administered once daily via gavage for 19 days relative to control; assay type: functional; details: HCC515, 456 h, time 19 day, read-out: TGI
How it was run: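 Cells (H1568 2 × 10^6, H2023 10 × 10^6, HCC515 5 × 10^6) in PBS:Matrigel 1:1, 200 μL, injected subcutaneously into flanks of 6–8-week-old females. Randomized at mean tumor volume 60 mm3 (H1568) or <200 mm3 (others). Dosed in 0.5% methylcellulose + 0.2–1% Tween-80, sonicated on ice. Caliper tumor volume and body weight tracked, mean ± SEM.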

T2 sequence (P51532 whole entry): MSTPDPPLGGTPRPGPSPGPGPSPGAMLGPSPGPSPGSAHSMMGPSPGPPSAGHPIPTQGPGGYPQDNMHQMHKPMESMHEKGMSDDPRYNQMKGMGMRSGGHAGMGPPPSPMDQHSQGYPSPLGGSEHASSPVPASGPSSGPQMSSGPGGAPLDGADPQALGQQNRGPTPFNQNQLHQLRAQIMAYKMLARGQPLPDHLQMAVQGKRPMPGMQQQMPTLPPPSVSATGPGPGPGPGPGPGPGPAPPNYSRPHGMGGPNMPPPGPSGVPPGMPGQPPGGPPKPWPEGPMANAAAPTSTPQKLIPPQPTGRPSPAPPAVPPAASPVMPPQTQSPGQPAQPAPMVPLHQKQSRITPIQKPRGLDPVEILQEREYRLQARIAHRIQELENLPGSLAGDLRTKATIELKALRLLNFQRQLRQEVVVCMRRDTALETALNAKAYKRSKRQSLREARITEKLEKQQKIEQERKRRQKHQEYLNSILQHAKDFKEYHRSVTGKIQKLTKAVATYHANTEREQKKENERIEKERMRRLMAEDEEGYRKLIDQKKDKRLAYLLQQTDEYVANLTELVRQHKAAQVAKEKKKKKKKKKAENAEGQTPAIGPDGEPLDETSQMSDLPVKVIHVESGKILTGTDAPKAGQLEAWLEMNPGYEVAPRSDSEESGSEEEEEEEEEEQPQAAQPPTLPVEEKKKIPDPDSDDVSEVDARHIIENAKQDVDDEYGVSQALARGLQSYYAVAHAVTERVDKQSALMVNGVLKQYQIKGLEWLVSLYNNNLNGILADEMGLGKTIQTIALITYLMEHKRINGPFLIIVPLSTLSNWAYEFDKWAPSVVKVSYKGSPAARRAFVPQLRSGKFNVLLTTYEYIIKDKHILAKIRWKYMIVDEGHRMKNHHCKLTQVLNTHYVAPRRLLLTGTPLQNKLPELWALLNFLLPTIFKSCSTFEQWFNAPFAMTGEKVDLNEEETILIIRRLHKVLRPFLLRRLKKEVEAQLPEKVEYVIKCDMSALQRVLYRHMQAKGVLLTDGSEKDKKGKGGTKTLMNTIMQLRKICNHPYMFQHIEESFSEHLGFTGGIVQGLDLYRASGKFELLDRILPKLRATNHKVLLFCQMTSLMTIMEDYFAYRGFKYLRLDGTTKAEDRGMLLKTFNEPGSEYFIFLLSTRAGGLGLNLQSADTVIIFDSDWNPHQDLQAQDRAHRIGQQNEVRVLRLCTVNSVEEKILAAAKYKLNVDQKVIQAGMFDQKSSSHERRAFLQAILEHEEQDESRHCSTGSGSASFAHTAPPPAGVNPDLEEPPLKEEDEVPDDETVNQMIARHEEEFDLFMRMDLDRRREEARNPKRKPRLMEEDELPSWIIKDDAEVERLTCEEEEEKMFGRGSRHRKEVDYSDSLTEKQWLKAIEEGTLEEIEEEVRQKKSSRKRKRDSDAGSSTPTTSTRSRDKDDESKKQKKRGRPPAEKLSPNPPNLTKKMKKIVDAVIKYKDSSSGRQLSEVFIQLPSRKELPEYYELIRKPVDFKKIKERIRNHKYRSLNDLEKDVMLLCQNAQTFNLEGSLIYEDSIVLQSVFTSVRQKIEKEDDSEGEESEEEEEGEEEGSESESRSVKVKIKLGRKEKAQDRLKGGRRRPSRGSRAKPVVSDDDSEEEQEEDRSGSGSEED
T2 sequence (Q96SW2 whole entry): as the sequence (Q96SW2 whole entry, looked up, change not shown) above

Structure (SMILES) | DC50 [1] | Activity [2] | DC50 [3] | DC50 [4] | IC50 [5] | inhibition (HCC44) | AUC [6] | AUClast [7] | IC50 [8] | inhibition (NCI-H1568) | t1/2 [9] | DC50 [10] | fold change (FC) [11] | DC50 [12] | IC50 (NCI-H1693) | inhibition (NCI-H1693) | DC50 [13] | Cmax [14] | DC50 [15] | DC50 [16] | also measured
Nc1nnc(-c2ccccc2O)cc1N1CCN(Cc2ccc(N3CCC(CN4CCN(c5ccc6c(c5)C(=O)N(C5CCC(=O)NC5=O)C6=O)CC4)CC3)c(F)c2)CC1 (stereo unspecified) | 10.6 nM | Active | 135 nM | 1.2 nM | 10000 nM | Dose-dependent-effect | 68813 ng·h/mL | 23213.7 ng·h/mL | 78 nM | Dose-dependent-effect | 44.8 h | 12.7 nM | 0.935 | 69 nM | 78 nM | Dose-dependent-effect | 381 nM | 1756.3 ng/mL | 6.4 nM | 60 nM | fold change (FC) [17]: 0.33; Cmax [18]: 649.3 ng/mL; IC50 ([19]; dose 0.001-10 µM, time 9-14 day): 10000 nM; inhibition (NCI-H2122): Dose-dependent-effect; AUClast [20]: 12079.3 ng·h/mL
Nc1nnc(-c2ccccc2O)cc1N1CCN(Cc2ccc(N3CCN(CCOc4cccc5c4C(=O)N(C4CCC(=O)NC4=O)C5=O)CC3)c(F)c2)CC1 (stereo unspecified) | 1.2 nM | Active; More Potent And Fastest Degradation Observed | 19 nM | 1.6 nM | 9100 nM | Dose-dependent-effect | 27108.3 ng·h/mL | 19365.3 ng·h/mL | 11 nM | Dose-dependent-effect | 13 h | 10.3 nM | 0.368 | 8.1 nM | 11 nM | Dose-dependent-effect | 149 nM | 2039.7 ng/mL | 1 nM | 16 nM | fold change (FC) [17]: 0.501; Cmax [18]: 587 ng/mL; IC50 ([19]; Homo sapiens, NCI-H2122, read-out: IC50): 9100 nM; inhibition (NCI-H2122): Dose-dependent-effect; AUClast [20]: 4743 ng·h/mL; inhibition in vivo at 5 mg/kg (HCC515): 48.8%
